In ChEMBL document CHEMBL1129507, “Betulinic acid derivatives: a new class of human immunodeficiency virus type 1 specific inhibitors with a new mode of action” (J Med Chem, 1996):

Key:
CCRF-CEM [1] = assay: Ability to inhibit the cytopathic effect induced by HIV-1 infection in CEM T-lymphoblastoid tumor cell line; type: functional, cell-based; settings: Homo sapiens
How it was run: (§1)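 CEM 4 cells in RPMI 1640 with 10% heat-inactivated FCS, penicillin, streptomycin, glutamine and polybrene (2 µg/mL), 37 °C, 5% CO2. Compound dilutions or PBS preincubated with cells for 1 h, then infected with HIV-1 IIIB/LAI (100-200 CCID50) and cultured ≥5 days. Mock-infected parallel cultures for cytotoxicity. Absorbance read at 540 nm; IC50 for 50% protection against cytopathogenicity, mean of ≥2 experiments.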

MT4 [2] = assay: Ability to inhibit the cytopathic effect induced by HIV-1 infection in MT-4 cells; type: functional, cell-based; settings: Homo sapiens
How it was run: (§2)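 MT-4 cells infected with HIV-1 strain IIIB/LAI. Protection from virus-induced cytopathogenicity measured by the MTT method. IC50 is the concentration giving 50% protection, mean of at least two experiments.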

CCRF-CEM [3] = assay: Ability to inhibit the cytopathic effect induced by HIV-1 infection in CEM T-lymphoblastoid tumor cell line; NA=not active.; type: functional, cell-based, Homo sapiens; how it was run: as §1
MT4 [4] = assay: Ability to inhibit the cytopathic effect induced by HIV-1 infection in MT-4 cells; NA=not active.; type: functional, cell-based, Homo sapiens; how it was run: as §2

Q: What does the source list for `C=C(CSCCN(CC)CC)[C@@H]1CC[C@]2(C(=O)NCCCCCCCCCCC(=O)O)CC[C@]3(C)[C@H](CCC4[C@@]5(C)CC[C@H](O)C(C)(C)[C@@H]5CC[C@]43C)[C@@H]12` (stereo partly specified)?
A: IC50 (CCRF-CEM [1]): 1 µM; IC50 (MT4 [2]): 0.63 µM

Q: How did the IC50 (MT4 [2]) turn out when `C=C(CSCC(=O)O)[C@@H]1CC[C@]2(C(=O)NCCCCCCCCCCC(=O)O)CC[C@]3(C)[C@H](CCC4[C@@]5(C)CC[C@H](O)C(C)(C)[C@@H]5CC[C@]43C)[C@@H]12` (stereo partly specified) was run?
A: 1.61 µM

Q: And the IC50 (CCRF-CEM [3])?
A: Not Active

Q: `C=C(C)[C@@H]1CC[C@]2(C(=O)N(C)CCCCCCCCCCC(=O)O)CC[C@]3(C)[C@H](CCC4[C@@]5(C)CC[C@H](O)C(C)(C)[C@@H]5CC[C@]43C)[C@@H]12` (stereo partly specified) was tested. Which IC50 (MT4 [4]) did it give?
A: Not Active

Q: What about the IC50 (CCRF-CEM [3]) of the same molecule?
A: Not Active

Q: `C=C(C)[C@@H]1CC[C@]2(CNCCCCCCCCCCC(=O)O)CC[C@]3(C)[C@H](CCC4[C@@]5(C)CC[C@H](O)C(C)(C)[C@@H]5CC[C@]43C)[C@@H]12` (stereo partly specified) was tested. Which IC50 (CCRF-CEM [3]) did it give?
A: Not Active

Q: What does the source list for `C=C(C)[C@@H]1CC[C@]2(C(=O)OCCCCCCCCCCC(=O)O)CC[C@]3(C)[C@H](CCC4[C@@]5(C)CC[C@H](O)C(C)(C)[C@@H]5CC[C@]43C)[C@@H]12` (stereo partly specified)?
A: IC50 (MT4 [4]): Not Active; IC50 (CCRF-CEM [3]): Not Active

Q: With `C=C(C)[C@@H]1CC[C@]2(NC(=O)NCCCCCCCCCC(=O)O)CC[C@]3(C)[C@H](CCC4[C@@]5(C)CC[C@H](O)C(C)(C)[C@@H]5CC[C@]43C)[C@@H]12` (stereo partly specified) as the molecule, how does the IC50 (MT4 [4]) read?
A: Not Active

Q: And the IC50 (CCRF-CEM [3])?
A: Not Active

Q: What does the source list for `CC1(C)C(O)CC[C@@]2(C)C1CC[C@]1(C)C2CCC2C3[C@H](C(=O)O)CC[C@]3(C(=O)NCCCCCCCCCCC(=O)O)CC[C@]21C` (stereo partly specified)?
A: IC50 (CCRF-CEM [1]): 50 µM; IC50 (MT4 [2]): 9 µM

Q: Which results are given for `C=C(CNC(C)=O)[C@@H]1CC[C@]2(C(=O)NCCCCCCCCCCC(=O)O)CC[C@]3(C)[C@H](CCC4[C@@]5(C)CC[C@H](O)C(C)(C)[C@@H]5CC[C@]43C)[C@@H]12` (stereo partly specified)?
A: IC50 (CCRF-CEM [1]): 1.25 µM; IC50 (MT4 [2]): 0.26 µM

Q: For `CC(=O)[C@@H]1CC[C@]2(C(=O)NCCCCCCCCCCC(=O)O)CC[C@]3(C)C(CCC4[C@@]5(C)CCC(O)C(C)(C)C5CC[C@]43C)C12` (stereo partly specified), which IC50 (CCRF-CEM [1]) is on record?
A: 12 µM

Q: Which IC50 (MT4 [4]) does the source give for `C=C(C)[C@@H]1CC[C@]2(NC(=O)CCCCCCCCCCC(=O)O)CC[C@]3(C)[C@H](CCC4[C@@]5(C)CC[C@H](O)C(C)(C)[C@@H]5CC[C@]43C)[C@@H]12` (stereo partly specified) here?
A: Not Active

Q: What about the IC50 (CCRF-CEM [3]) of the same molecule?
A: Not Active

Q: With `C=C(C)[C@@H]1CC[C@]2(C(=O)NCCCCCCCCCCC(=O)O)CC[C@]3(C)[C@H](CCC4[C@@]5(C)CC[C@H](OC)C(C)(C)[C@@H]5CC[C@]43C)[C@@H]12` (stereo partly specified) as the molecule, how does the IC50 (MT4 [4]) read?
A: Not Active

Q: What about the IC50 (CCRF-CEM [3]) of the same molecule?
A: Not Active

Q: For `C=C(CNCC(=O)O)[C@@H]1CC[C@]2(C(=O)NCCCCCCCCCCC(=O)O)CC[C@]3(C)[C@H](CCC4[C@@]5(C)CC[C@H](O)C(C)(C)[C@@H]5CC[C@]43C)[C@@H]12` (stereo partly specified), which IC50 (CCRF-CEM [3]) is on record?
A: Not Active

Q: Which IC50 (CCRF-CEM [1]) does the source give for `C=C(CN1CCCC1)[C@@H]1CC[C@]2(C(=O)NCCCCCCCCCCC(=O)O)CC[C@]3(C)[C@H](CCC4[C@@]5(C)CC[C@H](O)C(C)(C)[C@@H]5CC[C@]43C)[C@@H]12` (stereo partly specified) here?
A: 1 µM

Q: What about the IC50 (MT4 [2]) of the same molecule?
A: 0.42 µM

Q: Which IC50 (CCRF-CEM [1]) does the source give for `C=C(CNCCO)[C@@H]1CC[C@]2(C(=O)NCCCCCCCCCCC(=O)O)CC[C@]3(C)[C@H](CCC4[C@@]5(C)CC[C@H](O)C(C)(C)[C@@H]5CC[C@]43C)[C@@H]12` (stereo partly specified) here?
A: 5.75 µM

Q: What about the IC50 (MT4 [2]) of the same molecule?
A: 2 µM

Q: What does the source list for `C=C(C)[C@@H]1CC[C@]2(C(=O)NCCCCCCCCCCC(=O)O)CC[C@]3(C)[C@H](CCC4[C@@]5(C)CC[C@@H](O)C(C)(C)[C@@H]5CC[C@]43C)[C@@H]12` (stereo partly specified)?
A: IC50 (CCRF-CEM [1]): 3 µM; IC50 (MT4 [2]): 2.52 µM

Q: For `C=C(C)[C@@H]1CC[C@]2(C(=O)NCCCCCCCCCCC(=O)O)CC[C@]3(C)C(CCC4[C@@]5(C)CC(O)C(O)C(C)(C)C5CC[C@]43C)C12` (stereo partly specified), which IC50 (CCRF-CEM [3]) is on record?
A: Not Active

Q: Which results are given for `C=C(C)[C@@H]1CC[C@]2(C(=O)NCCCCCCCCCCC(=O)O)CC[C@]3(C)C(CC[C@@H]4[C@@]5(C)CC=CC(C)(C)C5CC[C@]43C)C12` (stereo partly specified)?
A: IC50 (CCRF-CEM [1]): 1.8 µM; IC50 (MT4 [2]): 2.6 µM

Q: How did the IC50 (CCRF-CEM [1]) turn out when `CC(C)[C@@H]1CC[C@]2(C(=O)NCCCCCCCCCCC(=O)O)CC[C@]3(C)C(CC[C@@H]4[C@@]5(C)CCC(O)C(C)(C)C5CC[C@]43C)C12` (stereo partly specified) was run?
A: 1.5 µM

Q: And the IC50 (MT4 [2])?
A: 0.58 µM

Q: For `C=C(C)[C@@H]1CC[C@]2(C(=O)NCCCCCCCCCCC(=O)O)CC[C@]3(C)C(CC[C@@H]4[C@@]5(C)C=C(O)C(=O)C(C)(C)C5CC[C@]43C)C12` (stereo partly specified), which IC50 (CCRF-CEM [1]) is on record?
A: 3 µM

Q: Which IC50 (CCRF-CEM [3]) does the source give for `C=C(C)[C@@H]1CC[C@]2(C(=O)NCCCCCCCCCCC(=O)O)CC[C@]3(C)[C@H](CCC4[C@@]5(C)CCCC(C)(C)[C@@H]5CC[C@]43C)[C@@H]12` (stereo partly specified) here?
A: Not Active

Q: Which IC50 (CCRF-CEM [3]) does the source give for `C=C(C)[C@@H]1CC[C@]2(C(=O)NCCCCCCCCCCC(=O)O)CC[C@]3(C)[C@H](CCC4[C@@]5(C)CC[C@H](N)C(C)(C)[C@@H]5CC[C@]43C)[C@@H]12` (stereo partly specified) here?
A: Not Active

Q: How did the IC50 (CCRF-CEM [1]) turn out when `C=C(C)[C@@H]1CC[C@]2(C(=O)NCCCCCCCCCCC(=O)O)CC[C@]3(C)[C@H](CCC4[C@@]5(C)CC[C@H](O)C(C)(C)[C@@H]5CC[C@]43C)[C@@H]12` (stereo partly specified) was run?
A: 0.23 µM

Q: What about the IC50 (MT4 [2]) of the same molecule?
A: 0.44 µM

Q: Which results are given for `C=C(CSCCO)[C@@H]1CC[C@]2(C(=O)NCCCCCCCCCCC(=O)O)CC[C@]3(C)[C@H](CCC4[C@@]5(C)CC[C@H](O)C(C)(C)[C@@H]5CC[C@]43C)[C@@H]12` (stereo partly specified)?
A: IC50 (CCRF-CEM [1]): 0.29 µM; IC50 (MT4 [2]): 0.27 µM

Q: How did the IC50 (CCRF-CEM [3]) turn out when `C=C(CN)[C@@H]1CC[C@]2(C(=O)NCCCCCCCCCCC(=O)O)CC[C@]3(C)[C@H](CCC4[C@@]5(C)CC[C@H](O)C(C)(C)[C@@H]5CC[C@]43C)[C@@H]12` (stereo partly specified) was run?
A: Not Active

Q: Which IC50 (CCRF-CEM [1]) does the source give for `C=C(CO)[C@@H]1CC[C@]2(C(=O)NCCCCCCCCCCC(=O)O)CC[C@]3(C)[C@H](CCC4[C@@]5(C)CC[C@H](O)C(C)(C)[C@@H]5CC[C@]43C)[C@@H]12` (stereo partly specified) here?
A: 0.2 µM

Q: And the IC50 (MT4 [2])?
A: 0.38 µM

Q: With `C=C(CSc1ccc(F)cc1)[C@@H]1CC[C@]2(C(=O)NCCCCCCCCCCC(=O)O)CC[C@]3(C)[C@H](CCC4[C@@]5(C)CC[C@H](O)C(C)(C)[C@@H]5CC[C@]43C)[C@@H]12` (stereo partly specified) as the molecule, how does the IC50 (CCRF-CEM [1]) read?
A: 2 µM

Q: And the IC50 (MT4 [2])?
A: 1.37 µM

Q: How did the IC50 (CCRF-CEM [1]) turn out when `C=C(C)[C@@H]1CC[C@]2(C(=O)NCCCCCCCCCCC(=O)O)CC[C@]3(C)[C@H](CCC4[C@@]5(C)CCC(=O)C(C)(C)[C@@H]5CC[C@]43C)[C@@H]12` (stereo partly specified) was run?
A: 1.2 µM

Q: And the IC50 (MT4 [2])?
A: 0.33 µM
